Reference: ChEMBL document CHEMBL4422627, “Discovery of potent, orally bioavailable ERK1/2 inhibitors with isoindolin-1-one structure by structure-based drug design” (Eur J Med Chem, 2019)
Activity calls are given as the source filed them. No cut-off for these calls is given here.

Molecular target: Mitogen-activated protein kinase 1 (Homo sapiens, UniProt P28482)
Assay: Inhibition of ERK2 (unknown origin) using […] as substrate after 40 mins by ADP-Glo luminescence assay
Conditions: not given

Sequence of Mitogen-activated protein kinase 1 (P28482 whole entry): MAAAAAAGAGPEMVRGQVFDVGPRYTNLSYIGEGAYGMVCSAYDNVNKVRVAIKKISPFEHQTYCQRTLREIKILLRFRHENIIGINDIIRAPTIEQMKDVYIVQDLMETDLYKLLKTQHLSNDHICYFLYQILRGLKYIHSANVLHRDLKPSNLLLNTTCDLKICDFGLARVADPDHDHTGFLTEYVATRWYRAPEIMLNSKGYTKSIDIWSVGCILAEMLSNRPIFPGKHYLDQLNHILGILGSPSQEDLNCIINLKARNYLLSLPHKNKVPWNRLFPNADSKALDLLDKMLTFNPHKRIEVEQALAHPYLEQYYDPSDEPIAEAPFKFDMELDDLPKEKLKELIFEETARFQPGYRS

SMILES | IC50
O=C1c2cc(-c3ccnc(NC4CCOCC4)n3)ccc2CN1C(CO)c1ccc(Cl)c(Cl)c1 (stereo not given) | 3.1 nM
O=C1c2cc(-c3ccnc(NC4CCCCC4)n3)ccc2CN1C(CO)c1cccc(Cl)c1 (stereo not given) | 7.2 nM
O=C1c2cc(-c3ccnc(NCCCO)n3)ccc2CN1C(CO)c1cccc(Cl)c1 (stereo not given) | 38.4 nM
O=C1c2cc(-c3ccnc(Nc4ccc(F)cc4)n3)ccc2CN1Cc1cccc(Cl)c1 | > 1000 nM
O=C1c2cc(-c3ccnc(NC4CCOCC4)n3)ccc2CN1[C@@H](CO)c1cccc(Cl)c1 | 201 nM
O=C1c2cc(-c3ccnc(NC4CCOC4)n3)ccc2CN1C(CO)c1cccc(Cl)c1 (stereo not given) | 5.4 nM
Cn1ccc(Nc2nccc(-c3ccc4c(c3)C(=O)N(C(CO)c3cccc(Cl)c3)C4)n2)n1 (stereo not given) | 25.6 nM
O=C1c2cc(-c3ccnc(NC4CCNCC4)n3)ccc2CN1C(CO)c1cccc(Cl)c1 (stereo not given) | > 1000 nM
O=C1c2cc(-c3ccnc(NC4CCOCC4)n3)ccc2CN1[C@H](CO)c1cccc(Cl)c1 | 0.8 nM

Next, values leading:

IC50 | SMILES
2.9 nM | O=C1c2cc(-c3ccnc(NC4CCOCC4)n3)ccc2CN1Cc1ccc(F)c(Cl)c1
1.6 nM | O=C1c2cc(-c3ccnc(NC4CCOCC4)n3)ccc2CN1Cc1cccc(Cl)c1
3.5 nM | Cn1nccc1Nc1nccc(-c2ccc3c(c2)C(=O)N(Cc2cccc(Cl)c2)C3)n1
5.6 nM | Cn1nccc1Nc1nccc(-c2ccc3c(c2)C(=O)N(Cc2ccc(Cl)c(F)c2)C3)n1
> 1000 nM | Cc1cccc(CN2Cc3ccc(-c4ccnc(Nc5ccnn5C)n4)cc3C2=O)n1
35.6 nM | O=C1c2cc(-c3ccnc(NC4CCOCC4)n3)ccc2CN1Cc1ccc(Cl)cc1

Molecular target: Mitogen-activated protein kinase 3 (Homo sapiens, UniProt P27361)
Assay: Inhibition of ERK1 (unknown origin) using […] as substrate after 40 mins by ADP-Glo luminescence assay
Conditions: not given

Sequence of Mitogen-activated protein kinase 3 (P27361 whole entry): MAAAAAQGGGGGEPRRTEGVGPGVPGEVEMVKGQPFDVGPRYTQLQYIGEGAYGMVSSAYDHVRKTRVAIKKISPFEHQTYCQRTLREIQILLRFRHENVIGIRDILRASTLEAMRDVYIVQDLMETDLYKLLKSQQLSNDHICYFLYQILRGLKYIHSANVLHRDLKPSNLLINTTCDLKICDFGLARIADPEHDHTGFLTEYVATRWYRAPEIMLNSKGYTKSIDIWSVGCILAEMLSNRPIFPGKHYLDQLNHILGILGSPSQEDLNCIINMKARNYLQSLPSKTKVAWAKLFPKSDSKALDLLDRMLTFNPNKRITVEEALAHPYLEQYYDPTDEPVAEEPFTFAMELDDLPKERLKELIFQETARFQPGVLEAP

IC50 | SMILES
3.3 nM | O=C1c2cc(-c3ccnc(NC4CCOCC4)n3)ccc2CN1Cc1cccc(Cl)c1

System: HCT-116
Assay: Antiproliferative activity against human HCT116 cells after 72 hrs by MTT assay
Assay type: functional, cell-based
Conditions: HCT-116, 72 h

IC50 | SMILES
150 nM | O=C1c2cc(-c3ccnc(NC4CCOCC4)n3)ccc2CN1Cc1cccc(Cl)c1

System: WM 266-4
Assay: Antiproliferative activity against human WM266.4 cells after 72 hrs by MTT assay
Assay type: functional, cell-based
Conditions: WM 266-4, 72 h

SMILES | IC50
O=C1c2cc(-c3ccnc(NC4CCOCC4)n3)ccc2CN1Cc1cccc(Cl)c1 | 220 nM

System: SW626
Assay: Antiproliferative activity against human SW626 cells after 72 hrs by MTT assay
Assay type: functional, cell-based
Conditions: SW626, 72 h

IC50 | SMILES
255 nM | O=C1c2cc(-c3ccnc(NC4CCOCC4)n3)ccc2CN1Cc1cccc(Cl)c1

System: COLO 205
Assay: Antiproliferative activity against human COLO205 cells after 72 hrs by MTT assay
Assay type: functional, cell-based
Conditions: COLO 205, 72 h

IC50 | SMILES
170 nM | O=C1c2cc(-c3ccnc(NC4CCOCC4)n3)ccc2CN1Cc1cccc(Cl)c1

System: HCT-116
Assay: Induction of apoptosis in human HCT116 cells assessed as increase in condense bright apoptotic nuclei formation at 1 uM by Hoechst 33258 staining-based assay
Assay type: functional, cell-based
Conditions: not given
Procedure, shortened: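 After compound incubation, HCT116 cells stained with Hoechst 33258 and examined for condensed, bright apoptotic nuclei; n=3 per group.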

SMILES | Activity
O=C1c2cc(-c3ccnc(NC4CCOCC4)n3)ccc2CN1C(CO)c1cccc(Cl)c1 (stereo not given) | Active

System: not listed separately
Assay: Half life in Sprague-Dawley rat at 50 mg/kg, po by LC/MS/MS analysis
Assay type: ADME, organism-based
Conditions: in vivo
Procedure, shortened: (§1)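 Sprague-Dawley rats dosed intravenously at 5 mg/kg or orally at 50 mg/kg; pharmacokinetic parameters derived from the plasma concentration data.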

half-life | SMILES
0.37 h | Cl.O=C1c2cc(-c3ccnc(NC4CCOCC4)n3)ccc2CN1Cc1cccc(Cl)c1
3.6 h | Cl.O=C1c2cc(-c3ccnc(NC4CCOCC4)n3)ccc2CN1C(CO)c1cccc(Cl)c1 (stereo not given)

System: not listed separately
Assay: Cmax in Sprague-Dawley rat at 50 mg/kg, po by LC/MS/MS analysis
Assay type: ADME, organism-based
Parameters: dose 50 mg/kg, route oral
Conditions: in vivo
Procedure, shortened: as §1

Cmax | SMILES
747 ng/mL | Cl.O=C1c2cc(-c3ccnc(NC4CCOCC4)n3)ccc2CN1Cc1cccc(Cl)c1
1920 ng/mL | Cl.O=C1c2cc(-c3ccnc(NC4CCOCC4)n3)ccc2CN1C(CO)c1cccc(Cl)c1 (stereo not given)

System: not listed separately
Assay: AUC (0 to t) in Sprague-Dawley rat at 50 mg/kg, po by LC/MS/MS analysis
Assay type: ADME, organism-based
Conditions: in vivo
Procedure, shortened: as §1

AUC(0-t) | SMILES
1280 ng·h/mL | Cl.O=C1c2cc(-c3ccnc(NC4CCOCC4)n3)ccc2CN1Cc1cccc(Cl)c1
8380 ng·h/mL | Cl.O=C1c2cc(-c3ccnc(NC4CCOCC4)n3)ccc2CN1C(CO)c1cccc(Cl)c1 (stereo not given)

System: not listed separately
Assay: MRT (0 to t) in Sprague-Dawley rat at 50 mg/kg, po by LC/MS/MS analysis
Assay type: ADME, organism-based
Conditions: in vivo
Procedure, shortened: as §1

MRT last | SMILES
1.2 h | Cl.O=C1c2cc(-c3ccnc(NC4CCOCC4)n3)ccc2CN1Cc1cccc(Cl)c1
3.4 h | Cl.O=C1c2cc(-c3ccnc(NC4CCOCC4)n3)ccc2CN1C(CO)c1cccc(Cl)c1 (stereo not given)

System: not listed separately
Assay: Oral bioavailability in Sprague-Dawley rat at 50 mg/kg by LC/MS/MS analysis
Assay type: ADME, organism-based
Conditions: in vivo
Procedure, shortened: as §1

bioavailability | SMILES
6.9% | Cl.O=C1c2cc(-c3ccnc(NC4CCOCC4)n3)ccc2CN1Cc1cccc(Cl)c1
22.5% | Cl.O=C1c2cc(-c3ccnc(NC4CCOCC4)n3)ccc2CN1C(CO)c1cccc(Cl)c1 (stereo not given)

Molecular target: T1, Mitogen-activated protein kinase; ERK1/ERK2 (Homo sapiens) (UniProt P27361+P28482)
Assay: Inhibition of ERK1/2 phosphorylation at Thr202/Tyr204 residues in human HCT116 cells by Western blot analysis
Assay type: cell-based
Conditions: not given
Procedure, shortened: (§2)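 Phosphorylation of ERK1/2 and RSK in HCT116 cells measured by western blot over a range of compound concentrations; means ± SD of three independent experiments, each condition run in triplicate.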

T1 sequence (P27361 whole entry, looked up): as the sequence (P27361 whole entry) above
T1 sequence (P28482 whole entry, looked up): as the sequence (P28482 whole entry) above

inhibition | SMILES
Dose-dependent effect | O=C1c2cc(-c3ccnc(NC4CCOCC4)n3)ccc2CN1C(CO)c1cccc(Cl)c1 (stereo not given)

Molecular target: T1, Mitogen-activated protein kinase; ERK1/ERK2 (Homo sapiens)
Assay: Inhibition of ERK1/2 in human HCT116 cells assessed as reduction in RSK phosphorylation at Thr359/Ser363 residues by Western blot analysis
Assay type: cell-based
Conditions: not given
Procedure, shortened: as §2

inhibition | SMILES
Dose-dependent effect | O=C1c2cc(-c3ccnc(NC4CCOCC4)n3)ccc2CN1C(CO)c1cccc(Cl)c1 (stereo not given)

System: K562
Assay: Antiproliferative activity against human K562 cells after 72 hrs by MTT assay
Assay type: functional, cell-based
Conditions: K562, 72 h

IC50 | SMILES
1550 nM | O=C1c2cc(-c3ccnc(NC4CCOCC4)n3)ccc2CN1Cc1cccc(Cl)c1
2870 nM | Cn1nccc1Nc1nccc(-c2ccc3c(c2)C(=O)N(Cc2cccc(Cl)c2)C3)n1
